For 167 variants, Kd results are on record in the RNAGym collection of RNA variant scans (doi:10.1038/nmeth.2970).

B1: NELF-E aptamer (parent)
chain: CCCAACGACUGCCGAGCGAGAUUACGCUUGAGCGCCCCACUGAGGAUGCCCACGGGCGAUUGGGGCACGG

Variants of B1 are the subject of the series. The series can be described thus: HiTS-RAP. The note with it: with NELF-E (Drosophila). The essentials:
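Aptamer DNA templates bearing a T7 promoter and a ter site were sequenced on an Illumina GAIIx flowcell. T7 RNA polymerase then transcribed them in situ, and GST-Tus halted transcription over 30 minutes at 37°C. After a 30-minute room-temperature equilibration with NELF-E-mOrange at 0.064 to 1000 nM in HEPES binding buffer, clusters were imaged, using only the first binding curve. Intensities normalised to sequencing intensity were averaged per sequence and fitted with weighted Hill fits to give Kd, retaining only fits whose variance stayed under 1,000,000.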
Regarding A15U U60C, the Kd is 10.7 nM.

With G14U U29C, the Kd is 7.48 nM.

Take G14U U29G: the Kd was 6.2 nM.

In the case of G14U U29A, the Kd is 5.7 nM.

Consider G14U U41G, for which the dissociation constant (Kd) came to 6.33 nM.

On to G14U U41A, for which the Kd was 51.7 nM.

For G14A G16U, the Kd worked out at 6.52 nM.

On to G14A G16A, for which the Kd is 6.86 nM.

As to G14A C33U, the Kd was determined as 6.15 nM.

Turning to G16U C57U, the Kd stood at 8.22 nM.

In the case of G14U U61A, the Kd was 36 nM.

In the case of G14U U61C, the Kd came to 86.8 nM.

Turning to G14U A39U, the Kd was determined as 32.5 nM.

As to G14U A39G, the Kd worked out at 9.72 nM.

Regarding G14U U23G, the Kd is 6.29 nM.

Consider G16U A39U, for which the Kd came to 23.5 nM.

As for G16U A39G, the Kd stood at 8.49 nM.

For the variant G14A A67U, the equilibrium dissociation constant (Kd) stood at 6.56 nM.

As to G14A A67G, the Kd was 5.51 nM.

For the variant A15U C17G, the Kd was found to be 7.12 nM.

As to G14A U23G, the Kd came out at 5.88 nM.

G16U G26A: the Kd came out at 4.92 nM.

Turning to G16U G26U, the Kd stood at 7.33 nM.

Take G14U A24G: the dissociation constant Kd stood at 6.51 nM.

G14U A19U: the Kd was determined as 7.38 nM.

Turning to G14U A19G, the Kd was 6.25 nM.

Consider G14A A19U, for which the Kd amounted to 4.56 nM.

In the case of G14U G26U, the Kd was 6.16 nM.

Take G14U G26A: the Kd was 5.3 nM.

As to G14A C17U, the Kd was found to be 5.62 nM.

In the case of G14A C17G, the Kd came to 5.98 nM.

Consider G16U A67U, for which the Kd is 10.1 nM.

For the variant G16U A67G, the dissociation constant (Kd) is 5.58 nM.

For A15U U41G, the Kd was 6.49 nM.

As to A15U U41C, the Kd was 82.7 nM.

Turning to G14A A21G, the dissociation constant (Kd) turned out to be 6.08 nM.

Consider G16A U29G, for which the Kd was determined as 5.1 nM.

With G16U G30A, the Kd was 4.95 nM.

As for G14A A31G, the Kd was 5.95 nM.

As for G16A U41G, the Kd came out at 6.55 nM.

Take G16U G63A: the Kd came to 15.2 nM.

For G14U C35U, the Kd came out at 10.1 nM.

A15G A24G: the Kd came out at 6.12 nM.

Consider G16U A21U, for which the Kd stood at 6.82 nM.

Regarding G16U A21G, the Kd amounted to 5.22 nM.

As to G14U C36U, the Kd was 8.6 nM.

Turning to G14U C57U, the Kd came out at 5.72 nM.

For the variant G14U G16U, the equilibrium dissociation constant (Kd) worked out at 7.62 nM.

For G14U G16A, the Kd is 6.74 nM.

As for G16U G20U, the Kd is 7.39 nM.

With G14A A52G, the Kd turned out to be 4.13 nM.

For the variant G14A G20U, the Kd was found to be 5.9 nM.

For G14C U29G, the Kd was found to be 5.67 nM.

For G16U G56A, the Kd is 13.2 nM.

In the case of G14U U47A, the Kd was determined as 9.21 nM.

On to A15G U41G, for which the dissociation constant (Kd) came out at 5.7 nM.

A15U A67G: the Kd turned out to be 4.18 nM.

As to G14U C37U, the Kd came to 21.2 nM.

A15G G16A: the Kd was 8.29 nM.

For the variant A15G G16U, the Kd was 5.48 nM.

Turning to G14A U61A, the equilibrium dissociation constant (Kd) is 30.3 nM.

As to G16U C66U, the Kd amounted to 5.92 nM.

In the case of G14U A52U, the Kd came out at 15.8 nM.

Consider G14A G55U, for which the Kd stood at 8.79 nM.

In the case of G16U G55A, the Kd came out at 7.53 nM.

Take G16U G55U: the Kd worked out at 8.69 nM.

With G14U C17G, the Kd came out at 6.27 nM.

Take G14U C17U: the Kd worked out at 6.1 nM.

For the variant A15G U22G, the Kd came to 5.78 nM.

As to G14U G55U, the Kd worked out at 9.69 nM.

Regarding G14U G55A, the Kd is 7.48 nM.

On to A15G A19G, for which the Kd was found to be 6.95 nM.

Take G14A C53U: the Kd was 4.16 nM.

As to G16U G34A, the Kd turned out to be 9.22 nM.

Take G14A U28C: the Kd is 7.17 nM.

Regarding G16A U22G, the Kd came to 6.17 nM.

In the case of G14U G64A, the Kd came out at 6.6 nM.

For A15G U23G, the dissociation constant Kd worked out at 5.24 nM.

Consider G14U G34U, for which the Kd was found to be 5.16 nM.

Turning to G14U G34A, the Kd amounted to 6.18 nM.

On to G14U C33U, for which the Kd was 5.15 nM.

Consider G14U G62A, for which the Kd came out at 19.1 nM.

As for A15G A21G, the Kd stood at 5.12 nM.

As for G14U G54A, the Kd turned out to be 12.6 nM.

G16U C25G: the Kd was 7.48 nM.

With G14U G63U, the Kd came to 12.8 nM.

Regarding G14U G63A, the Kd came out at 11.9 nM.

On to G14A U29C, for which the Kd stood at 4.73 nM.

Turning to G14A U29G, the Kd turned out to be 5.42 nM.

With G14A U29A, the Kd is 4.86 nM.

On to G16A G20U, for which the dissociation constant (Kd) came out at 7.98 nM.

G14U C40U: the Kd turned out to be 53.4 nM.

Consider G14U C40G, for which the Kd is 9.9 nM.

In the case of G14U G48A, the Kd turned out to be 13.2 nM.

A15U A24G: the Kd was found to be 6.86 nM.

On to G16A U23G, for which the dissociation constant (Kd) worked out at 6.04 nM.

In the case of G16A A24G, the Kd was 6.88 nM.

With G14U A31G, the Kd is 7.27 nM.

Regarding G16U G18A, the Kd was found to be 7.17 nM.

With G16U A24G, the Kd is 7.15 nM.

Take G14A U41G: the Kd was 5.69 nM.

For the variant A15U C57U, the Kd stood at 14.3 nM.

Take G14U A15G: the equilibrium dissociation constant (Kd) was 6.08 nM.

In the case of G14U A15U, the Kd is 6.94 nM.

Regarding A15U U22G, the dissociation constant (Kd) was 6.74 nM.

Turning to G14A A39G, the Kd is 9.46 nM.

With G14A A39U, the Kd is 31 nM.

In the case of G16U A31U, the dissociation constant (Kd) was found to be 6.75 nM.

As for G16U A31G, the dissociation constant (Kd) worked out at 8.32 nM.

For the variant A15C, the Kd was determined as 4 nM.

As to A15U, the dissociation constant (Kd) came out at 5.65 nM.

Regarding A15G, the dissociation constant Kd is 4.77 nM.

Consider A15U G34A, for which the Kd amounted to 11.8 nM.

As to G14U U22G, the Kd came to 6.53 nM.

In the case of G14U U22C, the Kd came to 5.6 nM.

G14U G65A: the Kd is 6.7 nM.

In the case of G14U G65U, the Kd was 8.73 nM.

For G14A U22G, the Kd came out at 5.03 nM.

For the variant G14A U22C, the Kd stood at 5.13 nM.

Regarding G14U A46G, the Kd turned out to be 57.2 nM.

On to A15U A19G, for which the Kd was found to be 9.2 nM.

For the variant G14A A24G, the Kd came to 5.71 nM.

Take A15U U29G: the Kd came to 6.83 nM.

As to A15U U29A, the Kd amounted to 5.96 nM.

In the case of G14A G54A, the Kd was found to be 12.4 nM.

On to G14U A21U, for which the dissociation constant (Kd) was found to be 6.73 nM.

For G14U A21G, the dissociation constant (Kd) worked out at 6.69 nM.

Turning to G14A G18A, the Kd worked out at 5.3 nM.

Take G16U C37U: the Kd turned out to be 21.9 nM.

For G16A C17G, the Kd came to 6.2 nM.

For A15U U23G, the Kd was 5.84 nM.

On to G16A, for which the Kd was determined as 5.27 nM.

With G16C, the dissociation constant Kd came out at 4.81 nM.

In the case of G16U, the Kd amounted to 5.88 nM.

Regarding G14U G20A, the dissociation constant (Kd) was 6.93 nM.

For the variant G14U G20U, the Kd was 6.93 nM.

As for G14A C51U, the dissociation constant (Kd) was found to be 7.06 nM.

As to G14U G56U, the Kd is 7.18 nM.

For G14U G56A, the Kd was 9.7 nM.

Take G14A G63A: the Kd is 12 nM.

On to A15U G16U, for which the Kd was 8.03 nM.

With G14U, the Kd is 5.68 nM.

G14C: the Kd is 5.95 nM.

Regarding A15G U29G, the Kd was determined as 5.98 nM.

Take G16U G42A: the Kd was determined as 36.6 nM.

G14U C38U: the Kd was 9.69 nM.

Consider G14U U28G, for which the Kd was determined as 9.45 nM.

As for G14A G30A, the Kd worked out at 5.61 nM.

With G16U G54A, the Kd was found to be 16.2 nM.

As to G16U C17G, the Kd stood at 5.95 nM.

In the case of G16U C17U, the Kd was 6.11 nM.

With G16U A19G, the Kd turned out to be 6.97 nM.

In the case of G16U A19U, the Kd is 5.21 nM.

Take G14U A67G: the Kd is 6.8 nM.

For G14U A67U, the Kd was found to be 6.23 nM.

As to G14A A43G, the Kd stood at 9.58 nM.

As to G16U A52G, the Kd turned out to be 4.81 nM.

Take G16U A52U: the Kd is 19.7 nM.

As for A15G C17G, the Kd came out at 5.93 nM.

In the case of G14A C57U, the equilibrium dissociation constant (Kd) came to 6.72 nM.

Take G14U C25G: the Kd came out at 8.18 nM.

On to G14U C25U, for which the Kd amounted to 7.71 nM.

For the variant G14U A43U, the dissociation constant Kd was 84.4 nM.

In the case of G14U A43G, the Kd came out at 116 nM.

As for G14U G18U, the Kd was 7.17 nM.

Consider G14U G18A, for which the dissociation constant (Kd) came to 6.29 nM.

With A15U G20U, the Kd stood at 7.81 nM.
